# Measured values gathered from unrelated publications.
# Each line is one published result; the experiments were not run side by side.
# Target: Serine/threonine-protein kinase 17A (STK17A, Homo sapiens, UniProt Q9UEE5)
# One construct used (Q9UEE5 1-414): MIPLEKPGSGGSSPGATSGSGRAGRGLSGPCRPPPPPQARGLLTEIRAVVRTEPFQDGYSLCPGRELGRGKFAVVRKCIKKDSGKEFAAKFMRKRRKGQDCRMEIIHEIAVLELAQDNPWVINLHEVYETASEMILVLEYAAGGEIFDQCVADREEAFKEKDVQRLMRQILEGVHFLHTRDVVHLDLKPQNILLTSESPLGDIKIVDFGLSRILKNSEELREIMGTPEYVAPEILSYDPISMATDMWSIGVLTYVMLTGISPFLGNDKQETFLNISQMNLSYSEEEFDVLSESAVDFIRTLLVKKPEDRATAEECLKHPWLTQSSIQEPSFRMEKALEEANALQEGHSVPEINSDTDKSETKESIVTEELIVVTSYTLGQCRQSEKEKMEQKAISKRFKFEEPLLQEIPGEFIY
SMILES,assay,conditions,endpoint,result
COc1ccc2cc(OCC3(C(=O)O)CN(C(=O)c4ccc(F)cc4)C3)ccc2c1,"cell-free assay, competition with immobilised ligand",1 µM,remaining binding,81%
CC(C)c1ccc(NC(=O)c2cccs2)c(-c2nc3ccccc3[nH]c2=O)c1,"enzyme activity, inhibitor",1 µM,activity vs control,91%
Cc1nn(CC(F)(F)F)cc1Nc1nccc(NCc2ccc(S(N)(=O)=O)cc2)n1,"enzyme activity, inhibitor, radiometric",1 µM,remaining activity,103%
O=C1Nc2ccc(Cl)cc2C1=Cc1cc(Cl)c(O)c(Cl)c1,cell-free assay,0.5 µM,remaining signal,78.9%
Cc1c(NC(=O)c2cc(C(N)=O)nc3cc(F)ccc23)c(C(F)(F)F)nn1Cc1ccc(C#N)cc1,"cell-free assay, competition with immobilised ligand",1 µM,remaining binding,90%
O=C(NCCCNc1ccnc(Nc2cccc(NC(=O)N3CCCC3)c2)n1)C1CCC1,"enzyme activity, inhibitor, radiometric",1 µM,remaining activity,18%
O=C1CCc2cc(Nc3cc(OC4CCOCC4)c([N+](=O)[O-])cc3Cl)ccc2N1,"cell-free assay, competition with immobilised ligand",1 µM,remaining binding,95%
CNC(=O)c1cc(Oc2ccc(NC(=O)Nc3ccc(Cl)c(C(F)(F)F)c3)cc2)ccn1,cell-free assay,0.3 µM,inhibition,-8%
CC(=O)c1c(NS(C)(=O)=O)c2cc(-c3ccc(Cl)cc3)c(-c3ccc(Cl)cc3Cl)nc2n(C)c1=O,"cell-free assay, competition with immobilised ligand",1 µM,remaining binding,88%
Cc1nn(CC(F)(F)F)cc1Nc1ncc(C2CC2)c(NCCCNC(=O)C2CCC2)n1,"enzyme activity, inhibitor, radiometric",1 µM,remaining activity,25%
Clc1ccc(Nc2nnc(Cc3ccncc3)c3ccccc23)cc1,cell-free assay,0.5 µM,remaining signal,99.4%
Cc1noc([C@H]2C[C@@H](c3ccc(C(F)(F)F)cc3)CN(C(=O)N3CCS(=O)(=O)C3)C2)n1,"cell-free assay, competition with immobilised ligand",1 µM,remaining binding,100%
Cc1ccc(NC(=O)c2ccc(C)c(C(F)(F)F)c2)cc1C#Cc1nn(C2CCC(O)CC2)c2ncnc(N)c12 (centres unmarked),cell-free assay,10 µM,remaining signal,140%
NS(=O)(=O)c1ccc(CNc2nc(Nc3cccc(CN4CCOCC4)c3)ncc2Br)cc1,"enzyme activity, inhibitor, radiometric",1 µM,remaining activity,58%
C#Cc1cccc(Nc2ncnc3cc(OCCOC)c(OCCOC)cc23)c1,cell-free assay,0.5 µM,remaining signal,99.7%
CN1CCc2cc(Nc3ncc(C4CC4)c(NCCCNC(=O)C4CCC4)n3)ccc2C1,"enzyme activity, inhibitor, radiometric",1 µM,remaining activity,3%
CC1CCCN1c1nccc(-c2cnn3ncccc23)n1 (centres unmarked),binding,1 µM,remaining binding,84%
